Measurements taken from ChEMBL document CHEMBL1123516, “Substituted 1,3,4-thiadiazoles with anticonvulsant activity. 1. Hydrazines” (J Med Chem, 1986).

Key:
Rattus norvegicus [1] = assay: Inhibition of hind limb tonus was tested at time of peak effect by maximal electroshock test (MES) on intraperitoneal administration of compound in rats; type: functional; settings: Hindlimb, ip
Mus musculus [2] = assay: Inhibition of hind limb tonus was tested by maximal metrazole seizure (MMS) test in mouse after 1 hr of peroral administration; type: functional; settings: Hindlimb, po
In short: (§1)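 Male BKW mice, 18-22 g, dosed orally with compound in 2% Tween 80/water. Metrazol 120 mg/kg ip was given 1 h after dosing. ED50 for block of hind limb tonic seizure was derived by Bliss probit analysis.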

Rattus norvegicus [3] = assay: Inhibition of hind limb tonus was tested by maximal metrazole seizure test after 4 hr of peroral administration; type: functional; settings: Hindlimb, po
Rattus norvegicus [4] = assay: Inhibition of hind limb tonus was tested by maximal electroshock test (MES) in rat after 4 hr of peroral administration; type: functional; settings: Hindlimb, po
Rattus norvegicus [5] = assay: Inhibition of hind limb tonus was tested by maximal metrazole seizure test after 1 hr of peroral administration of compound; type: functional; settings: Hindlimb, po
Mus musculus [6] = assay: Inhibition of hind limb tonus was tested by maximal electroshock test (MES) in mouse after 1 hr of peroral administration of compound; type: functional; settings: Hindlimb, po
In short: (§2)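 Male BKW mice (LACA origin), 18-22 g, dosed ip or po with compound dissolved or suspended in 2% Tween 80 in distilled water. Readout was block of hind limb tonic seizure. ED50 was derived by probit analysis using the computerized Bliss method.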

[7] = Protective index (rat) was from the ratio of plasma concentration at which side effects occur by plasma concentration at which anticonvulsant activity occur.; type: functional
In short: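 Rat plasma drug concentration at rotorod impairment was divided by the plasma concentration at MES anticonvulsant activity. Both were measured by HPLC-UV in plasma from dosed rats.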

Rattus norvegicus [8] = assay: Inhibition of hind limb tonus was tested by maximal electroshock test (MES) in rat after 1 hr of peroral administration; type: functional; settings: Hindlimb, po
Mus musculus [9] = assay: Inhibition of hind limb tonus was tested at time of peak effect by maximal electroshock test (MES) in mouse on intraperitoneal administration of compound; type: functional; settings: Hindlimb, ip; in short: as §2
Mus musculus [10] = assay: Anticonvulsant activity tested by maximal electroshock test (MES) in mouse after 1 hr of administration; type: functional; in short: as §2
Mus musculus [11] = assay: Anticonvulsant activity tested by maximal metrazole seizure (MMS) test in mouse after 1 hr of administration; type: functional; in short: as §1
[12] = Neurotoxicity by a rotarod test in mouse after 1 hr of administration; type: toxicity, organism-based; settings: in vivo
In short: (§3)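 Male BKW mice, 18-22 g, were pre-trained on a rotorod turning at 16 rpm (3 cm drum). They were dosed ip or po in 2% Tween 80/water and tested at timed intervals. TD50, the dose at which 50% fell off the rod, was derived by probit analysis.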

Rattus norvegicus [13] = assay: Maximum percent fall in mean arterial blood pressure was evaluated by injecting 100 mg/kg perorally in DOCA hypertensive rats; type: functional; settings: route oral
Mus musculus [14] = assay: Anticonvulsant activity was assessed by performing maximal electroshock test (MES) 1 hr after dosing, in mouse.; type: functional; in short: as §2
[15] = Neurotoxicity by performing a rotarod test in mouse after 1 hr of administration; type: toxicity, organism-based; settings: in vivo; in short: as §3
[16] = Effect of compound on mouse motor performance was tested by performing a rotarod test after 1 hr of peroral administration; type: ADME, organism-based; settings: in vivo, po
In short: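 Male BKW mice (LACA origin, 18-22 g) were pre-trained on a rotorod at 16 rpm with a 3 cm drum. Compound was given orally in 2% Tween 80 in water, and mice were tested 1 h later. TD50 was the dose at which 50% fell off, derived by probit analysis.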

Mus musculus [17] = assay: Inhibition of hind limb tonus was tested at time of peak effect by maximal metrazole seizure (MMS) test administered intraperitoneally in mouse; type: organism-based; settings: Hindlimb, ip
In short: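 Male BKW mice (18-22 g) received compound intraperitoneally in 2% aqueous Tween 80 and were challenged with metrazol 120 mg/kg ip at the time of peak effect. ED50 for block of hind limb tonic seizure in 50% of mice was obtained by probit analysis.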

Rattus norvegicus [18] = assay: Inhibition of hind limb tonus was tested at time of peak effect by maximal electroshock test (MES) in rat on intraperitoneal administration of compound; type: functional; settings: Hindlimb, ip
In short: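 Rats received compound intraperitoneally and were tested at the time of peak effect. ED50 was the dose blocking hind limb tonic seizure in 50% of animals, derived by probit analysis using the Bliss computerized method (Finney).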

[19] = Effect of compound on mouse motor performance was tested by rotarod test administered intraperitoneally; type: ADME, organism-based; settings: in vivo, ip
In short: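 Male BKW mice (18-22 g) were pre-trained on a 16 rpm rotorod with a 3 cm drum. Drug was injected intraperitoneally as a solution or suspension in 2% aqueous Tween 80, and mice were tested at the time of peak effect. TD50 was the dose making 50% of trained animals fall off, calculated by probit analysis.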

[20] = Neurotoxicity by performing a rotarod in mouse after 1 hr of administration; type: toxicity, organism-based; settings: in vivo; in short: as §3
[21] = Effect of compound on mouse motor performance was tested by rotarod test after 1 hr of peroral administration; type: ADME, organism-based; settings: in vivo, po; in short: as §3
Rattus norvegicus [22] = species on record: Rattus norvegicus; assay: Plasma concentration was determined in rat maximal electroshock test; type: functional, organism-based
In short: (§4)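 Groups of six rats received compound suspended in 2% Tween 80/water (0.5 mL/100 g) ip or po. Blood was drawn by cardiac puncture into heparin at various times. Plasma was extracted and assayed by HPLC-UV on an ODS column with 1% acetic acid/methanol/0.1% aqueous ammonium acetate (45:55).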

[23] = Effect of compound on mouse motor performance was studied by performing a rotarod test in mouse dosing intraperitoneally at time of peak effect.; type: ADME, organism-based; settings: in vivo, ip; in short: as §3
Rattus norvegicus [24] = species on record: Rattus norvegicus; assay: Plasma concentration in rat rotarod test.; type: functional, organism-based; in short: as §4
Rattus norvegicus [25] = assay: Inhibition of hind limb tonus was tested by maximal metrazole seizure test after 1 hr of peroral administration in rats; type: functional; settings: Hindlimb, po
In short: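 Rats were dosed orally, then given metrazol (leptazol) 80 mg/kg iv 1 h later, following the Desmedt method. The endpoint was hind limb tonic seizure, with ED50 by probit analysis.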

Mus musculus [26] = assay: Inhibition of hind limb tonus was tested by performing a maximal metrazole seizure (MMS) test in mouse after 1 hr of peroral administration of compound; settings: Hindlimb, po
Rattus norvegicus [27] = assay: Inhibition of hind limb tonus was tested by maximal electroshock test (MES) in rat 1 hr after peroral dosing; type: functional; settings: Hindlimb, po
Rattus norvegicus [28] = assay: Inhibition of hind limb tonus was tested by maximal metrazole seizure test after 4 hr of peroral administration in rats; type: functional; settings: Hindlimb, po
In short: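 Rats received the anticonvulsant orally, then metrazol (leptazol) 80 mg/kg iv, following Desmedt et al. The endpoint was block of the hind limb tonic seizure. ED50 was the dose protecting 50% of animals, by probit analysis (Bliss computerized method), with limits.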

With `NC(=O)N1c2ccccc2C=Cc2ccccc21` [CARBAMAZEPINE] the ED50 (Rattus norvegicus [1]) was 2 mg/kg, the ED50 (Mus musculus [2]) was 11 mg/kg and the ED50 (Rattus norvegicus [3]) was 5 mg/kg. For the same compound, the ED50 (Rattus norvegicus [4]) was 7 mg/kg, the ED50 (Rattus norvegicus [5]) was 3 mg/kg and the ED50 (Mus musculus [6]) was 20 mg/kg. The PI [7] was 2.51, the ED50 (Rattus norvegicus [8]) was 4 mg/kg and the ED50 (Mus musculus [9]) was 6 mg/kg.

Work on `CCCCCCOc1ccccc1-c1nnc(NN)s1.Cl` yielded an ED50 (Mus musculus [10]) of 20 mg/kg, an ED50 (Mus musculus [11]) of 33 mg/kg and a TD50 at 1 h [12] greater than 150 mg/kg. For the same compound, the “Decrease in blood pressure” value (Rattus norvegicus [13]) was 10%.

With `CN(C)N(C)c1nnc(-c2ccccc2-c2ccccc2)s1.Cl` the ED50 (Mus musculus [11]) was 73 mg/kg, the ED50 (Mus musculus [14]) was 63 mg/kg and the TD50 at 1 h [15] was greater than 800 mg/kg.

`CCC1(c2ccccc2)C(=O)NC(=O)NC1=O` [PHENOBARBITAL] gave an ED50 (Mus musculus [2]) of 4 mg/kg, an ED50 (Rattus norvegicus [3]) of 5 mg/kg and an ED50 (Rattus norvegicus [4]) of 3 mg/kg. It also gave a TD50 at 1 h [16] of 68 mg/kg, an ED50 (Mus musculus [17]) of 6 mg/kg and an ED50 (Rattus norvegicus [18]) of 3 mg/kg. The ED50 (Rattus norvegicus [5]) was 4 mg/kg, the TD50 [19] was 86 mg/kg and the ED50 (Mus musculus [6]) was 12 mg/kg. It also gave a PI [7] of 2.42, an ED50 (Rattus norvegicus [8]) of 9 mg/kg and an ED50 (Mus musculus [9]) of 18 mg/kg.

With `COCN(N)c1nnc(-c2ccccc2Cl)s1` the ED50 (Mus musculus [10]) was 50 mg/kg, the TD50 at 1 h [20] was 80 mg/kg and the ED50 (Mus musculus [11]) was 60 mg/kg.

`CN(N)c1nnc(-c2ccccc2-c2ccccc2)s1` gave an ED50 (Rattus norvegicus [1]) of 6 mg/kg, an ED50 (Mus musculus [2]) of 27 mg/kg and an ED50 (Rattus norvegicus [3]) of 13 mg/kg. It also gave an ED50 (Rattus norvegicus [4]) of 11 mg/kg, a TD50 at 1 h [21] greater than 1000 mg/kg and a Concentration (Rattus norvegicus [22]) of 11.1 µg/mL. For the same compound, the TD50 [23] was 93 mg/kg, the ED50 (Rattus norvegicus [5]) was 13 mg/kg and the Concentration (Rattus norvegicus [24]) was 57 µg/mL. It also gave an ED50 (Mus musculus [6]) of 18 mg/kg, a PI [7] of 5.14 and an ED50 (Rattus norvegicus [8]) of 16 mg/kg. The ED50 (Mus musculus [9]) was 17 mg/kg.

`O=C1NC(=O)C(c2ccccc2)(c2ccccc2)N1` [PHENYTOIN] gave an ED50 (Rattus norvegicus [1]) of 14 mg/kg, an ED50 (Rattus norvegicus [25]) of 12 mg/kg and an ED50 (Rattus norvegicus [4]) of 26 mg/kg. The ED50 (Mus musculus [17]) was 12 mg/kg, the ED50 (Mus musculus [26]) was 8 mg/kg and the ED50 (Rattus norvegicus [27]) was 14 mg/kg. The ED50 (Mus musculus [6]) was 8 mg/kg, the ED50 (Rattus norvegicus [28]) was 20 mg/kg and the PI [7] was 5.17. It also gave an ED50 (Mus musculus [9]) of 8 mg/kg.
